5HT1E ag = 5-HT1E receptor agonists, primary screen, cell-based, HTS; activation, % at 6 µM; CHO 5-HT1E Ga15 NFAT-bla reporter, FRET; 0% DMSO wells, 100% control agonist wells; hit rate 0.69% among 65,000; 5-hydroxytryptamine receptor 1E (Homo sapiens), P28566;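 active means activation above a set limit, the screen-wide mean activation plus 3 SD, cut at about 8.5% in these data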
5HT1a antag = human 5-HT1a receptor antagonists, primary screen, cell-based, CHO, Ga15 NFAT-bla reporter; 5-hydroxytryptamine receptor 1A (Homo sapiens), P08908; CHO 5-HT1a Ga15 NFAT-bla reporter, antagonist mode; inhibition, % at 10 µM; hit rate 0.68% among 62,000; AID 612, 2007;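 active means inhibition above the mean of all tested compounds plus 3 SD, cut at about 43% in these data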;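 further: receptor stimulated by 5-CT agonist at 100 nM near EC80; beta-lactamase reporter measured by ratiometric fluorescence of a cleavable substrate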
Target sequence (P08908 whole entry, looked up): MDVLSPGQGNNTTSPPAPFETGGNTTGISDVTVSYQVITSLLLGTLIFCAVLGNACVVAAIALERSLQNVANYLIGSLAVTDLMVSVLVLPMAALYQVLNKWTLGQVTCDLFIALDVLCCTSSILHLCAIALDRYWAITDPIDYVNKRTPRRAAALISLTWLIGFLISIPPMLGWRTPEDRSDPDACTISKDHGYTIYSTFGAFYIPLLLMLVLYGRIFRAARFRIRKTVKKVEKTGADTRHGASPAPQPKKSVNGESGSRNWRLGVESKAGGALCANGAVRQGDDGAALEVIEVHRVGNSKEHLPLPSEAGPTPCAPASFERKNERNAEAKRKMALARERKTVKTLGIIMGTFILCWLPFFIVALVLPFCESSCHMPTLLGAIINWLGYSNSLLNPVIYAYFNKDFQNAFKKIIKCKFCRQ
Jurkat viability = cytotoxicity toward Jurkat T cells, primary screen, cytotoxicity control, cell-based, Jurkat E6.1, 60K MLSMR library; Jurkat E6.1 viability, ATP luminescence, 48 h; inhibition, % at 4 µM; hit rate 1.2% among 56,000; AID 463, 2006;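 active means inhibition above the mean inhibition of all tested compounds plus 3 SD, cut at about 28% in these data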
HEK293 NFkB inh = inhibitors of PMA/ionomycin-induced NF-kB reporter, primary screen, antigen receptor NF-kB inhibitor project, cell-based, HEK-293 luciferase reporter, luminescence | hit rate 0.21% among 62,000 | HEK-293 NF-kB luciferase reporter | inhibition, % at 3 µM;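 active means inhibition above the mean of all tested compounds plus 3 SD, cut at about 40% in these data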
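System: NF-kB luciferase reporter HEK-293 cells | Replication: Single test | Control set: DMSO vs reference inhibitor | Evaluation: % inhibition | Schedule: 1 h pretreatment, 16 h stimulation, 37 °C | Probe or stimulus: PMA with ionomycin | Compound dosing: One dose, 3 µM | Detection: Luciferase luminescence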
5HT1a ag = human 5-HT1a receptor agonists, primary screen, cell-based, CHO, Ga15 NFAT-bla reporter. hit rate 0.56% among 65,000. activation, % at 10 µM. AID 567, 2006. 5-hydroxytryptamine receptor 1A (Homo sapiens), P08908. CHO 5-HT1a Ga15 NFAT-bla reporter, FRET ratio; 0% basal, 100% maximal reference agonist;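 active means activation above the screen-wide mean activation plus 3 SD, cut at about 19% in these data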
HTR1E antagonist = 5-HT1E receptor antagonists, primary screen, cell-based, HTS. CHO 5-HT1E Ga15 NFAT-bla reporter, FRET, antagonist. inhibition, % at 6 µM. hit rate 0.99% among 65,000. AID 571, 2007;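 active means inhibition above a set limit, the mean inhibition across every tested compound plus 3 SD, cut at about 29% in these data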;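 further: signal is the 460 over 535 nm emission ratio of beta-lactamase substrate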
Numbers stand for hits; . = inactive; / = no result shown. Rows were chosen to be rich in hits. Some 3.3% of all compounds tested hit in one or more screens of this group.

SMILES | 5HT1E ag | 5HT1a antag | Jurkat viability | HEK293 NFkB inh | 5HT1a ag | HTR1E antagonist
Cc1ccc(/C(O)=C2\C(=O)C(=O)N(CC(C)O)C2c2ccc(N(C)C)cc2)cc1 (configuration not stated) | . | . | . | . | . | .
O=C(NC1=NCCS1)C1COc2ccccc2O1 (configuration not stated) | . | . | . | 58 | . | .
COC(=O)C1=C(N)n2c(s/c(=C\c3cccnc3)c2=O)=C(C(=O)OC)C1c1cccnc1 (configuration not stated) | . | . | . | . | . | .
CCOC(=O)C1=C(C)NC2=C(C(=O)CCC2)C1c1cccs1 (configuration not stated) | . | . | . | . | . | .
O=C(Nc1ccc(Cl)cc1)N1CCC(c2nc(-c3ccc(F)cc3)no2)CC1 | . | 47 | . | . | . | .
c1ccc(-c2nnc3n2N=C(c2ccc4c(c2)OCO4)CS3)nc1 | . | / | / | / | . | .
O=C(Nc1ccc(Cl)cn1)C1CCCN1S(=O)(=O)c1ccccc1 (configuration not stated) | . | / | / | / | . | .
CCOC(=O)C1CCN(Cc2ccccc2C(F)(F)F)CC1 | . | . | . | . | . | .
OCCN1CCN(CCCN2c3ccccc3Sc3ccc(C(F)(F)F)cc32)CC1 | . | / | / | / | . | .
Clc1ccc(OCCN2CCN(c3ncnc4sccc34)CC2)cc1 | . | . | 44.1 | 62.4 | . | .
COc1ccc(OC)c(NC(=O)C2CCCCC2C(=O)O)c1 (configuration not stated) | 15 | . | . | . | . | .
COc1ccc(CNC(=O)CCc2c(C)nc3ncnn3c2C)cc1 | . | . | . | . | . | .
Cc1cc(C(=O)NCc2cccnc2)cs1 | . | . | . | . | 31.3 | .
COc1cc2c(cc1OC)C1=C(C#N)CN(C3CCCCC3)CN1CC2 | . | . | . | . | . | .
COc1ccc(C2=NOC(C(=O)NCc3ccccc3)C2)cc1 (configuration not stated) | . | . | 45 | . | . | 39
OC1CN=C2C=CC=CN2C1 (configuration not stated) | . | . | . | . | . | .
Cc1nnc2n1N=CC=C(c1ccccc1)S2 | . | . | . | . | . | 30
Cc1ccc(-c2nc(Nc3ccccc3)n[nH]2)cc1 | . | . | . | . | . | .
Cc1sc2ncnc(Oc3ccc(-n4ccnc4)cc3)c2c1C | . | . | . | . | 298 | .
Cc1cc(N2CCN(C(c3ccccc3)c3ccccc3)CC2)n2ncnc2n1 | . | . | . | . | . | .
Cc1nc2ccccc2c2oc(C(=O)NCc3ccccn3)cc12 | . | . | . | . | 34 | .
CN(C)CCN(Cc1ccccc1)c1ccccn1 | . | / | / | / | . | .
CCCc1ccc(Oc2c(-c3ccc(O)c(C)c3O)n[nH]c2C)cc1 | . | 56 | . | . | . | .
Cc1ccc(S(=O)(=O)CC(=O)N(C)C)cc1 | . | . | / | . | . | .
COc1cc(-c2nnc3sc(C4CCCCC4)nn23)cc(OC)c1OC | . | . | . | . | . | 40.4
SMILES | 5HT1E ag | 5HT1a antag | Jurkat viability | HEK293 NFkB inh | 5HT1a ag | HTR1E antagonist
O=C(C1CCCN(S(=O)(=O)c2cccc3cccnc23)C1)N1CCN(c2ccc(F)cc2)CC1 (configuration not stated) | . | . | . | . | . | .
Cc1c(C)c2cc(Cl)c(O)c(CN3CCN(C)CC3)c2oc1=O | . | / | / | / | . | .
COc1cc(OC)cc(C(=O)N2CCC(n3c(C)nc4cc(F)ccc43)CC2)c1 | . | . | . | . | . | .
COC(=O)c1ccc2c(=O)n(CCC3=CCCCC3)c(SCC(=O)N3CCCC3)nc2c1 | . | . | / | . | . | .
Cc1cccc(C)c1OCC(=O)Nn1c(C)nc2ccccc2c1=O | . | . | . | . | . | .
Cc1ccc(NC(=O)CSc2nnc(-c3ccncc3)n2N)cc1C | . | . | / | . | . | .
CCOC(=O)c1sc(Nc2nc3c(OC)cccc3s2)nc1C | 13 | . | . | . | 28 | .
Cc1cc2nnc(SCC(=O)NCc3ccco3)n2c2ccccc12 | . | . | 84 | . | . | .
COc1ccccc1N1CCN(C(=O)CSc2nnc3n2C(C)(C)Cc2ccccc2-3)CC1 | . | . | 60 | . | . | .
COc1ccc(CNC(C)C2COc3ccccc3O2)c(OC)c1 (configuration not stated) | 13.1 | . | . | . | . | .
Cc1cccc(C)c1-n1nnnc1SCSc1nnnn1-c1c(C)cccc1C | . | . | . | 45 | . | .
CN1CCN(/C(=N\O)c2nonc2N)CC1 | 55 | . | . | . | . | .
CC1CN(S(=O)(=O)c2ccc(NC(=O)c3cc(-c4ccccc4O)n[nH]3)cc2)CC(C)O1 (configuration not stated) | . | . | 54 | . | . | .
O=C(CCn1c(=O)sc2ccccc21)NCc1cccs1 | . | . | / | . | 74.0 | .
Cc1ccc(N=c2oc3cc(O)ccc3cc2C(N)=O)cc1 | 21.6 | . | . | . | 71.3 | .
CCNc1nc(NC(C)C)nc(N(C#N)Cc2ccccc2)n1 | . | . | . | . | . | .
CCCCn1c(CN(C)Cc2ccccc2)nc2c1c(=O)n(C)c(=O)n2C | . | . | 36 | . | . | .
COc1ccccc1-c1cc(C(F)(F)F)nc(S(=O)(=O)CCCC(=O)N2CCOCC2)n1 | . | . | 62 | . | . | 59
CCCCS(=O)(=O)/C=C\C=C/S(=O)(=O)CCCC | . | 102 | / | . | . | 107
COc1ccc(-n2nc3c(c2NC(=O)c2cc4ccccc4oc2=O)CS(=O)(=O)C3)cc1 | . | . | / | . | . | .
COc1cccc(C(c2nnnn2Cc2ccco2)N2CCN(c3cccc(C)c3C)CC2)c1OC (configuration not stated) | . | 52 | . | . | . | .
CC(C)Oc1cccc(C(=O)Nc2ccc(N3CCN(S(C)(=O)=O)CC3)cc2)c1 | . | . | . | . | . | .
CN(C)CCN(Cc1ccccc1)c1ccnc(N(C)C)c1C#N | 21 | . | . | . | . | .
O=C(C1CCN(Cc2ccc(OCc3ccccc3)cc2)CC1)N1CCCC1 | 11 | . | . | . | . | .
CCCOc1cc(C)c(S(=O)(=O)n2ccc(C)n2)cc1C | . | . | . | . | . | .
CCCOC(=O)c1ccc(OCC(O)CN2CCN(C(=O)c3ccccc3)CC2)cc1 (configuration not stated) | 48 | . | . | . | . | .
Cc1c(-n2cc(C(=O)c3ccccc3O)cc(C#N)c2=O)c(=O)n(-c2ccccc2)n1C | . | . | . | . | 325.0 | .
Cc1cccc(-c2noc(CCCC(=O)Nc3cccnc3)n2)c1 | . | . | . | . | . | .
COC(=O)C1CCN(C(=O)c2ccccc2Oc2ccccc2)CC1 | . | . | . | . | . | .

Screens: PubChem BioAssay, The Scripps Research Institute Molecular Screening Center
